A selection: hits, their analogues and other compounds. The true share with any hit is near 5.1%.
STAT1 act: STAT1 signaling activators, primary screen, cell-based, HTS, luciferase reporter; NIH 3T3 STAT1-luciferase reporter, IFN-gamma, luminescence; 100% = IFN-gamma alone, no compound; activation (% of control), % at 5.5 µM; actives 2.6% (n = 200,000); AID 932, 2007;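 active means activation above the screen-wide mean activation plus 3 SD, cut at about 130% in these data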
APP 5'UTR act: activators of APP 5'UTR luciferase reporter, primary screen, SH-SY5Y cells; actives 1% (n = 190,000); AID 1276, 2008; activation, % at 2 µM; SH-SY5Y APP 5'UTR luciferase reporter, luminescence; zero percent = DMSO vehicle wells;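 active means activation above a set limit, based on mean plus 3 SD of controls, cut at about 140% in these data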
STAT1 blocker: STAT1 signaling inhibitors, primary screen, cell-based, HTS, luciferase reporter | NIH 3T3 STAT1-luciferase reporter, IFN-gamma, luminescence | AID 920, 2007 | actives 0.35% (n = 200,000) | inhibition, % at 5.5 µM;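 active means inhibition above a set limit, the mean inhibition across all tested compounds plus 3 SD, cut at about 34% in these data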
STAT3 inh: IL-6 driven STAT3 reporter inhibitors, primary screen, U3A cells, luciferase, luminescence, MLSCN library; AID 862, 2007; actives 0.89% (n = 190,000); IL-6 STAT3-luciferase reporter; host cell line lacks STAT1; inhibition, % at 5.5 µM;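 active means inhibition above the mean inhibition across all screened compounds plus 3 SD, cut at about 44% in these data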
STAT3 act: IL-6 driven STAT3 reporter potentiators, primary screen, U3A cells, luciferase, luminescence, MLSCN library; IL-6 STAT3-luciferase reporter; 100% = signal with IL-6 EC80 alone; activation (% of control), % at 5.6 µM; actives 0.91% (n = 190,000); AID 871, 2007;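 active means activation above the screen-wide mean of compound activation plus 3 SD, cut at about 130% in these data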
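system = STAT3-luciferase reporter U3A cells | reagent = IL-6 stimulus at 33 ng/mL final | timing = 1 h compound pre-exposure, 6 h IL-6 stimulation, 37 °C | measured by = luminescence | evaluation = % activation versus median of IL-6-stimulated wells | control set = IL-6-only wells as 100% reference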
NF-kB expr up: activators of NF-kB expression in neurons, primary screen, cell-based, HTS | human neuronal cells, NF-kB reporter expression; hits give high values | fold change at 12.5 µM | actives 1.6% (n = 190,000) | AID 1239, 2008; in the data active means fold change above about 3.3
A number is an active result; n = inactive; x = no result given.

SMILES	STAT1 act	APP 5'UTR act	STAT1 blocker	STAT3 inh	STAT3 act	NF-kB expr up
COc1ccc2c(c1OC)C(=O)N(c1cccc(C(F)(F)F)c1)C2	149	n	n	n	n	7.4
Cc1ccsc1/C=N/Nc1nc(Cl)c(Cl)cc1Cl	n	n	n	n	n	n
Cn1cnc2nc3n(c2c1=O)CCC3	n	n	n	n	n	n
CCN(CC)c1ccc2c(C)c(-c3ccc(N)cc3)c(=O)oc2c1	n	n	n	n	n	n
Cc1ccc(OCC(=O)O/N=C(\N)c2ccccn2)cc1	144	n	n	n	n	n
Cc1cccc(NS(=O)(=O)c2ccc3c(c2)NC(=O)CC(=O)N3)c1	n	n	n	n	n	n
Cc1ccc(NC(=S)NCc2ccc(S(N)(=O)=O)cc2)cc1Cl	n	n	n	n	n	n
COc1cccc2cc(NC(=O)C3CCCCC3)c(=O)oc12	131	n	n	n	n	n
COc1ccc(/C=N/Nc2nncc3ccccc23)c(OC)c1	147	n	n	n	n	n
CCC(=O)Nc1nc2ccc(S(C)(=O)=O)cc2s1	131	n	n	n	n	n
N#C/C(=C(/O)COC(=O)CSc1ccc(Cl)cc1)c1nc2ccccc2[nH]1	n	n	n	n	n	3.9
Cc1ccc(S(=O)(=O)Nc2ccc(NC(=O)c3cccnc3)cc2)cc1	n	n	n	n	n	n
O=C(Nc1nnc(C2CCCCC2)s1)c1ccco1	130	n	n	n	n	n
CC1=CC(=O)C=C(C)C1=NOc1ccccc1[N+](=O)[O-]	n	n	n	n	n	3.7
CCCOc1ccc(/C(O)=C2/C(=O)C(=O)N(CCCOC)C2c2cccnc2)cc1 (centres undefined)	n	n	n	n	n	n
O=C(CSc1ncnc2ccccc12)c1ccco1	132	146	n	n	n	5.6
Cc1ccc(/C=C2\OC(=O)c3ccccc32)cc1	146	n	n	n	157	5.7
Cc1ccc(/C=N/n2cc(-c3ccccc3)[nH]c2=S)s1	129	n	n	n	n	n
CCc1ccc(Oc2cc(C)nc(N)n2)cc1	132	n	n	n	n	3.3
Cc1ccc(-c2nc3nc4ccccc4nc3n2Cc2ccco2)cc1	n	181	n	n	n	n
O=C(Cc1ccccc1)NC1CCN(C(=O)NCc2ccccc2)CC1	n	n	n	n	n	n
O=C(c1ccc([N+](=O)[O-])cc1)N(c1ccccn1)c1ccccn1	n	n	n	n	n	n
O=C(N/N=C/c1c[nH]c2ccccc12)c1ccn(Cc2ccc(Cl)cc2)n1	n	n	n	n	135	n
Cc1ccc(SCc2cc(=O)[nH]c(Nc3nc(C)c4ccc(C)cc4n3)n2)cc1	n	n	n	n	n	n
COc1cccc2cc(-c3cn4cccc(C)c4n3)c(=O)oc12	136	n	n	n	n	x
SMILES	STAT1 act	APP 5'UTR act	STAT1 blocker	STAT3 inh	STAT3 act	NF-kB expr up
COc1ccc2c(c1OC)C(=O)N(c1ccccn1)C2	149	n	n	n	n	n
Cc1ccc(C(=O)Nc2nc3ccc(S(C)(=O)=O)cc3s2)s1	146	n	n	n	n	n
CC(Sc1nnc(NC2CCCCC2)s1)C(=O)Nc1ccc2c(c1)C(=O)c1ccccc1C2=O (centres undefined)	142	n	n	n	n	n
O=C(NCc1ccc2c(c1)OCO2)C1CC(=O)N(c2ccc(F)cc2)C1 (centres undefined)	n	n	n	n	n	n
Nc1ccccc1Nc1cccc(C(F)(F)F)c1	129	n	n	n	n	n
COc1cc(/C=N/N=C2/NC(=O)C(CC(=O)O)S2)ccc1OCc1ccc(Cl)cc1 (centres undefined)	130	n	n	n	n	n
Cc1ccc2nc(SCC(=O)N3CCOCC3)[nH]c2c1	131.7	n	n	n	n	n
N#C/C(=C\c1ccc([N+](=O)[O-])o1)c1nc2ccccc2[nH]1	n	n	n	n	n	n
O=C(Nc1ccc(S(=O)(=O)NCC2CCCO2)cc1)c1ccccc1 (centres undefined)	n	n	n	n	n	n
Cc1ccc2nc(-c3ccc(N4C(=O)CC(N5CCCC(C)C5)C4=O)cc3)sc2c1 (centres undefined)	n	n	n	n	n	n
O=c1c2ccccc2nc2c3ccccc3c(NCc3ccccn3)nn12	n	n	n	n	n	n
O=C1CC(C(=O)NC2CCCCC2)C2(CCCCC2)O1 (centres undefined)	n	n	n	n	n	n
Cc1nc2nc(C)c(CCC(=O)NC3CCCCC3)c(C)n2n1	n	n	n	n	n	n
COc1ccc(C(=O)NC(=O)Nc2cc(C)ccn2)cc1	n	159	39	97	n	n
CC1=C(C)C(=O)N(c2ccccn2)C1=O	n	n	n	n	n	n
CC(=O)Nc1ccc(NC(=O)Cn2cnc3c(cnn3C(C)(C)C)c2=O)cc1	n	n	n	n	n	n
CCCCCCNC(=O)c1c(N)n(/N=C/c2ccco2)c2nc3ccccc3nc12	135.3	n	n	n	n	x
CCOc1ccc(C(=O)Nc2cccc(C(=O)O)c2C)cc1Cl	n	n	50.9	74.6	n	3.45
O=C(CCc1nc2ccccc2s1)OCC(=O)N1CCN(C(=O)c2ccco2)CC1	n	n	n	n	n	n
Cc1sc(NC(=O)c2cccs2)nc1-c1ccccc1	n	n	n	n	n	n
CCOc1ccc2nc(N/C(N)=N/C(=S)Nc3ccc(C)c(C)c3)nc(C)c2c1	n	n	n	n	n	n
CC(C)(C)N=Cc1cc(-c2ccccc2)sc1O	138	x	n	n	n	n
CN1CCN(c2nc3c(c(=O)[nH]c(=O)n3C)n2CCSc2nc3ccccc3s2)CC1	n	n	n	n	n	n
CCOCCCN(C(=O)c1ccco1)C(C(=O)NC1CCCC1)c1cccc(OC)c1OC (centres undefined)	n	n	n	n	n	n
O=C(O)c1cccc(N/N=C/c2ccc(-c3ccccc3)cc2)c1	n	n	47	48	n	16
O=C(CCS(=O)(=O)c1ccccc1)Nc1cccc(-c2nc3ccccc3s2)c1	n	n	n	n	n	3.7
O=C1NC(=O)/C(=C\c2ccc(OCc3cccc(C(=O)O)c3)c(Cl)c2)N1	n	n	71	73	n	n
N/C(=N\OC(=O)c1cccc([N+](=O)[O-])c1)c1ccccn1	132.9	n	n	n	n	n
